Reference: ChEMBL document CHEMBL4680079, “Discovery of a Quinoline-4-carboxamide Derivative with a Novel Mechanism of Action, Multistage Antimalarial Activity, and Potent in Vivo Efficacy” (J Med Chem, 2016)
In brackets after ≈: the same amount, converted by molar mass.

Experiments:
Plasmodium falciparum [1] = assay: Antiplasmodial activity against chloroquine-sensitive Plasmodium falciparum 3D7 infected in human red blood cells assessed as growth inhibition by SYBR Green fluorescence assay; type: functional, organism-based, RBC; conditions: 3D7, Erythrocyte
Summary of the method: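 P. falciparum 3D7 grown in 5% human red cells in RPMI 1640 (pH 7.3) with 0.5% Albumax II, hypoxanthine and gentamicin at 37°C under 1% O₂/3% CO₂. Growth measured by SYBR green fluorescence (ex 485/em 528 nm), with mefloquine as assay control. EC50 calculated.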

MRC5 = assay: Antiproliferative activity against human MRC5 cells assessed as reduction in cell viability after 68 hrs by resazurin dye based fluorescence assay; conditions: MRC5, 68 h
Summary of the method: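 MRC-5 fibroblasts plated overnight as monolayers, exposed to compound pre-diluted in MEM for 68 h. Resazurin then added (final 50 μM) for 3 h, fluorescence read at ex 528/em 590 nm. Signal converted to % inhibition against high- and no-inhibition controls. Plates accepted at Z' > 0.5.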

Plasmodium falciparum [2] = assay: Antiplasmodial activity against late stage (IV/V) Plasmodium falciparum NF54 gametocytes transfected with GFP-LUC assessed as growth inhibition incubated for 72 hrs by mitotracker Red-CMXROS dye based fluorescence microscopic analysis; type: functional, organism-based; conditions: NF54, 72 h
Summary of the method: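 NF54 pfs16-LUC-GFP stage IV–V gametocytes (10% parasitaemia, 0.1% haematocrit) exposed to compound in 0.4% DMSO, three concentrations per log, for 72 h at 37°C under 5% CO2/5% O2/90% N2. MitoTracker Red CM-H2Xros then added for 16 h and viable gametocytes counted by imaging.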

Plasmodium berghei [3] = assay: Antiplasmodial activity against Plasmodium berghei ookinete form assessed as growth inhibition incubated for 22 hrs by GFP-based fluorescence microscopic analysis; type: functional, organism-based
[4] = Intrinsic clearance in CD1 mouse liver microsomes at 0.5 uM in presence of NADPH incubated upto 30 mins by UPLC-MS/MS analysis; type: ADME, Microsome; conditions: 0.5 h
Summary of the method: (§1)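 Compound at 0.5 μM incubated with female CD1 mouse, male Sprague-Dawley rat or pooled human liver microsomes (0.5 mg/mL, 50 mM potassium phosphate, pH 7.4). Reaction started with excess NADPH. Samples taken at 0-30 min, quenched in acetonitrile, analysed by UPLC-MS/MS. Verapamil used as control, single time course.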

[5] = Kinetic aqueous solubility of the compound by laser nephelometry; type: physicochemical; conditions: read-out: Kinetic_solubility
Summary of the method: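 Kinetic solubility measured by laser nephelometry. DMSO serial dilutions diluted into water to give final 100–5 μg/mL at 1.0% DMSO. Read immediately, in triplicate aliquots.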

[6] = Permeability of the compound at 10 uM incubated for 5 hrs by UPLC-MS/MS analysis based PAMPA method; type: ADME; conditions: read-out: permeability
Summary of the method: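 PAMPA run on a lipid-oil-lipid tri-layer filter at pH 7.4. Compound at 10 μM in PBS (DMSO ≤5%) in donor wells, PBS in acceptor wells, kept 5 h at room temperature. Both compartments quantified by UPLC-MS/MS. Data accepted only when recovery exceeded 70%.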

[7] = Protein binding in CD1 mouse plasma measured after 5 hr by UPLC-MS/MS analysis based equilibrium dialysis method; type: ADME, cell-free; conditions: mouse, 5 h
Summary of the method: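 Equilibrium dialysis of female CD1 mouse plasma spiked at 10 μg/mL (12-14 kDa membrane) against isotonic buffer for 5 h at ~37°C with shaking. Unbound fraction taken as the buffer/plasma peak-area ratio by UPLC-MS/MS. n=6 replicates, run in triplicate.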

[8] = molecular target: Voltage-gated inwardly rectifying potassium channel KCNH2 (Homo sapiens, UniProt Q12809); assay: Inhibition of human ERG by IonWorks patch-clamp electrophysiology method
Summary of the method: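 hERG K⁺ channel inhibition measured by IonWorks patch-clamp electrophysiology. Eight-point concentration-response curves made from 3-fold serial dilutions down from the maximum final assay concentration. Each curve generated on 2 occasions.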

[9] = Intrinsic clearance in Sprague-Dawley rat liver microsomes at 0.5 uM in presence of NADPH incubated upto 30 mins by UPLC-MS/MS analysis; type: ADME, Microsome; conditions: 0.5 h; summary of the method: as §1
[10] = Intrinsic clearance in human liver microsomes at 0.5 uM in presence of NADPH incubated upto 30 mins by UPLC-MS/MS analysis; type: ADME, Microsome; conditions: 0.5 h; summary of the method: as §1
Plasmodium berghei [11] = assay: Antiplasmodial activity against Plasmodium berghei ANKA infected in NMRI mouse assessed as reduction in parasitemia at 1 mg/kg, po QD for 4 days; type: functional; parameters: scale not given: the % may be the effect or the level left; conditions: time 4 day
Summary of the method: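 Female NMRI mice (n=3 per group, randomized, not blinded) infected with GFP-transfected P. berghei ANKA. Oral dosing once daily for 4 days in 10% DMSO/40% PEG400/50% water or HPMC suspension vehicle. Parasitaemia measured by flow cytometry on blood collected 96 h after infection. Mice watched for toxicity over 4 h post-dose each day.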

Plasmodium berghei [12] = assay: Antiplasmodial activity against Plasmodium berghei ANKA infected in NMRI mouse assessed as survival days at 1 mg/kg, po QD for 4 days; type: functional; conditions: time 4 day

Chain of Voltage-gated inwardly rectifying potassium channel KCNH2 (Q12809 whole entry): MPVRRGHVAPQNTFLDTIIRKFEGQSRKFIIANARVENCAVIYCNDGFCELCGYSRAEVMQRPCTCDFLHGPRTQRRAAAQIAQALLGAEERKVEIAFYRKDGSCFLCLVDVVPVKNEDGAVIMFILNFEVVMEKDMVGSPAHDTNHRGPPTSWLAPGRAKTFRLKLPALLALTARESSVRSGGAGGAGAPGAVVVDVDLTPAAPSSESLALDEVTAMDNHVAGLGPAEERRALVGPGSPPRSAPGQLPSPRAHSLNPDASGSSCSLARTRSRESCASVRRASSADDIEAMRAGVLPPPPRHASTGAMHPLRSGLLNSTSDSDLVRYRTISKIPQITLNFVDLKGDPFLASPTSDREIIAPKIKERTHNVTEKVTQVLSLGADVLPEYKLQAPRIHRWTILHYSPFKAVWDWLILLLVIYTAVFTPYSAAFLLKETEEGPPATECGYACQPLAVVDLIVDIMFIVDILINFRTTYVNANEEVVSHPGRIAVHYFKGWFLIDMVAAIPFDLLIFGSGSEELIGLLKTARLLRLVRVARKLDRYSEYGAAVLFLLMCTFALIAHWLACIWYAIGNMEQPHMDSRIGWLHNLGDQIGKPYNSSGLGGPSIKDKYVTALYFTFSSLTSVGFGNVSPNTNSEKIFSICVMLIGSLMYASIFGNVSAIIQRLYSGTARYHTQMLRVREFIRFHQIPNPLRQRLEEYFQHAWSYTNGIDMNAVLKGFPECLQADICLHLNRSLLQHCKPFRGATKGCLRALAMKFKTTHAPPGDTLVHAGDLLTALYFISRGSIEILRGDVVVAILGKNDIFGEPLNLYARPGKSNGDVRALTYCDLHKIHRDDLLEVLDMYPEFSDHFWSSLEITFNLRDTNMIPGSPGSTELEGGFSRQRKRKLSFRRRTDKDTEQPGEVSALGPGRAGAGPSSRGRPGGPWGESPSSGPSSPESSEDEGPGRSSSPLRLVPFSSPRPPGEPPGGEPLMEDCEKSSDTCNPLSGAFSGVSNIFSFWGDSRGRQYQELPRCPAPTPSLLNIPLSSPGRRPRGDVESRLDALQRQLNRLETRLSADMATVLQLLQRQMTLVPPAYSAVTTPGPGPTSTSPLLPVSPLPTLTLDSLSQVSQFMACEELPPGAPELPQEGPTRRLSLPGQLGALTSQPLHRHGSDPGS

SMILES	EC50 (Plasmodium falciparum [1])	EC50 (MRC5)	CLH [4]	solubility kinetic [5]	further results
Cc1ccc(-c2cc(C(=O)Nc3cccnc3)c3ccccc3n2)cc1	0.99 µM	> 50 µM			
C[C@@H]1CC[C@H]2[C@@H](C)C(=O)O[C@@H]3O[C@@]4(C)CC[C@@H]1[C@]32OO4 [ARTEMISININ]					EC50 (Plasmodium falciparum [2]): 0.0008 µM
O=C(NCCN1CCCC1)c1cc(-c2ccc(S(=O)(=O)N3CCOCC3)cc2)nc2ccc(F)cc12	0.004 µM	21 µM	1.9 mL/min/g	109 µM (≈ 55.9 µg/mL)	EC50 (Plasmodium berghei [3]): 0.015 µM; EC50 (Plasmodium falciparum [2]): 0.152 µM; Papp at 5 h, 10 µM [6]: 2.9 ×10⁻⁶ cm/s; PPB [7]: 75%; IC50 [8]: 11 µM
O=C(NCCN1CCCC1)c1cc(N2CCC(N3CCOCC3)CC2)nc2ccc(F)cc12	0.68 µM	25 µM	0.5 mL/min/g	220 µM (≈ 100 µg/mL)	
O=C(NCCN1CCCC1)c1cc(-c2ccc(CN3CCCC3=O)cc2)nc2ccc(F)cc12	0.007 µM		2 mL/min/g	> 217 µM	Papp at 5 h, 10 µM [6]: 4.9 ×10⁻⁶ cm/s; CLH [9]: 0.6 mL/min/g; CLH [10]: 2 mL/min/g; Activity (Plasmodium berghei [11]): <40%
Cc1ccc(-c2cc(C(=O)NCCN(C)C)c3cc(Cl)ccc3n2)cc1	1.2 µM	9 µM			
CN1CCN(c2cc(C(=O)NCCN3CCCC3)c3cc(F)ccc3n2)CC1	34 µM	20 µM			
Cc1cc(Nc2cc(C(=O)NCCN3CCCC3)c3cc(F)ccc3n2)on1	> 50 µM	> 50 µM			
O=C(NCCN1CCC(F)(F)C1)c1cc(NCCCN2CCOCC2)nc2ccc(F)cc12	18 µM				Papp at 5 h, 10 µM [6]: 8.9 ×10⁻⁶ cm/s
O=C(NCCN1CCCC1)c1cc(-c2ccc(CN3CCOCC3)cc2Cl)nc2ccc(F)cc12	0.003 µM	> 50 µM	0.5 mL/min/g	> 201 µM	PPB [7]: 56%
O=C(NCCN1CCCC1)c1cc(N2CCn3ccnc3C2)nc2ccc(F)cc12	5.8 µM	> 50 µM			
O=C(NCCN1CCCC1)c1cc(NCCN2CCCCC2)nc2ccc(F)cc12	8.9 µM	19 µM			
O=C(NCCN1CCCC1)c1cc(-c2cccc(CN3CCOCC3)c2)nc2ccc(F)cc12	11 µM				
O=C(NCCN1CCOCC1)c1cc(NCCCN2CCOCC2)nc2ccc(F)cc12	2.5 µM				Papp at 5 h, 10 µM [6]: 2.4 ×10⁻⁶ cm/s
O=C(NCCN1CCCC1)c1cc(-c2ccc(C(=O)N3CCOCC3)cc2)nc2ccc(F)cc12	0.14 µM	> 50 µM			
CN(C)c1ccc(-c2cc(C(=O)NCCN3CCCC3)c3cc(F)ccc3n2)cc1	0.81 µM	10 µM			
Cc1ccc(-c2cc(C(=O)NCCN3CCOCC3)c3cc(Cl)ccc3n2)cc1	3.6 µM	26 µM	11 mL/min/g	12 µM (≈ 4.92 µg/mL)	
O=C(NCCN1CCCC1)c1cc(-c2ccc(CN3CCOCC3)c(F)c2)nc2ccc(F)cc12	0.0006 µM	19 µM	1 mL/min/g	> 208 µM	Papp at 5 h, 10 µM [6]: 6.3 ×10⁻⁶ cm/s; Activity (Plasmodium berghei [11]): 99.8%; Survival (Plasmodium berghei [12]): 11 days
O=C(NCCN1CCCC1)c1cc(N2CCC(N3CCOCC3)CC2)nc2ccc(Cl)cc12	0.15 µM	13 µM	2.3 mL/min/g	210 µM (≈ 99.1 µg/mL)	

SMILES	EC50 (Plasmodium falciparum [1])	EC50 (MRC5)	CLH [4]	solubility kinetic [5]	further results
Cc1ccc(-c2cc(C(=O)NCCN3CCN(C)CC3)c3cc(Cl)ccc3n2)cc1	3.3 µM	8 µM			
O=C(NCCN1CCCC1)c1cc(-c2ccc(N3CCOCC3)cc2)nc2ccc(F)cc12	0.6 µM	17 µM			
O=C(NCCN1CCCC1)c1cc(-c2ccc(CN3CCS(=O)(=O)CC3)cc2)nc2ccc(F)cc12	0.0006 µM	41 µM	< 0.5 mL/min/g	171 µM (≈ 87.3 µg/mL)	Papp at 5 h, 10 µM [6]: 1.4 ×10⁻⁶ cm/s; CLH [9]: 0.8 mL/min/g; Activity (Plasmodium berghei [11]): 99%; Survival (Plasmodium berghei [12]): 7 days
O=C(NCCN1CCCC1)c1cc(NCCC2CCOCC2)nc2ccc(F)cc12	0.002 µM	> 50 µM			
Cc1ccc(-c2cc(C(=O)NCCN3CCCC3)c3cc(F)ccc3n2)cc1	0.7 µM	9 µM	3.4 mL/min/g	180 µM (≈ 67.9 µg/mL)	
COc1cc(C)c2c(Oc3cccc(C(F)(F)F)c3)c(OC)cc(NC(C)CCCN)c2n1 (stereo not drawn) [TAFENOQUINE]					EC50 (Plasmodium falciparum [2]): 5.25 µM
O=C(NCCN1CCCC(F)(F)C1)c1cc(NCCCN2CCOCC2)nc2ccc(F)cc12	36 µM				Papp at 5 h, 10 µM [6]: 12 ×10⁻⁶ cm/s
O=C(NCCN1CCOCC1)c1cc(-c2ccc(CN3CCOCC3)cc2)nc2ccc(F)cc12	0.012 µM		< 0.5 mL/min/g	> 210 µM	
O=C(NCCN1CCC(F)(F)CC1)c1cc(NCCCN2CCOCC2)nc2ccc(F)cc12	15 µM				Papp at 5 h, 10 µM [6]: 9.4 ×10⁻⁶ cm/s
Cc1ccc(-c2cc(C(=O)NCCN3CCCCC3)c3cc(Cl)ccc3n2)cc1	0.32 µM	7 µM			
COc1ccc2nc3cc(Cl)ccc3c(Nc3cc(CN4CCCC4)c(O)c(CN4CCCC4)c3)c2n1 [PYRONARIDINE]					EC50 (Plasmodium falciparum [2]): 3.11 µM
O=C(NCCN1CCC(F)CC1)c1cc(NCCCN2CCOCC2)nc2ccc(F)cc12	0.9 µM				Papp at 5 h, 10 µM [6]: 5.8 ×10⁻⁶ cm/s
Cc1ccc(-c2cc(C(=O)NCCCN(C)C)c3cc(Cl)ccc3n2)cc1	6.7 µM	6 µM	1.1 mL/min/g	262 µM (≈ 100 µg/mL)	
Cc1ccc(-c2cc(C(=O)Nc3cccnc3)c3cc(F)ccc3n2)cc1	0.35 µM	50 µM	8.6 mL/min/g	36 µM (≈ 12.9 µg/mL)	
Cc1ccc(-c2cc(C(=O)NCCN3CCCC3)c3cc(Cl)ccc3n2)cc1	0.44 µM	7 µM	2.1 mL/min/g	13 µM (≈ 5.12 µg/mL)	
Cc1ccc(-c2cc(C(=O)Nc3cccnc3)c3cc(Cl)ccc3n2)cc1	0.29 µM	21 µM			
Cc1ccc(-c2cc(C(=O)Nc3cccnc3)c3cc(Br)ccc3n2)cc1	0.12 µM	21 µM	5.3 mL/min/g	39 µM (≈ 16.3 µg/mL)	
O=C(NCCN1CCCC1)c1cc(NCCN2CCOCC2)nc2ccc(F)cc12	0.19 µM	50 µM			
